The text below walks through data of ChEMBL document CHEMBL4425103, “Diving into the Water: Inducible Binding Conformations for BRD4, TAF1(2), BRD9, and CECR2 Bromodomains” (J Med Chem, 2016).

For assay [1], the system named is T1, Chromatin remodeling regulator CECR2 (Homo sapiens), Q9BXF3 [M506I].
T1 sequence (whole entry): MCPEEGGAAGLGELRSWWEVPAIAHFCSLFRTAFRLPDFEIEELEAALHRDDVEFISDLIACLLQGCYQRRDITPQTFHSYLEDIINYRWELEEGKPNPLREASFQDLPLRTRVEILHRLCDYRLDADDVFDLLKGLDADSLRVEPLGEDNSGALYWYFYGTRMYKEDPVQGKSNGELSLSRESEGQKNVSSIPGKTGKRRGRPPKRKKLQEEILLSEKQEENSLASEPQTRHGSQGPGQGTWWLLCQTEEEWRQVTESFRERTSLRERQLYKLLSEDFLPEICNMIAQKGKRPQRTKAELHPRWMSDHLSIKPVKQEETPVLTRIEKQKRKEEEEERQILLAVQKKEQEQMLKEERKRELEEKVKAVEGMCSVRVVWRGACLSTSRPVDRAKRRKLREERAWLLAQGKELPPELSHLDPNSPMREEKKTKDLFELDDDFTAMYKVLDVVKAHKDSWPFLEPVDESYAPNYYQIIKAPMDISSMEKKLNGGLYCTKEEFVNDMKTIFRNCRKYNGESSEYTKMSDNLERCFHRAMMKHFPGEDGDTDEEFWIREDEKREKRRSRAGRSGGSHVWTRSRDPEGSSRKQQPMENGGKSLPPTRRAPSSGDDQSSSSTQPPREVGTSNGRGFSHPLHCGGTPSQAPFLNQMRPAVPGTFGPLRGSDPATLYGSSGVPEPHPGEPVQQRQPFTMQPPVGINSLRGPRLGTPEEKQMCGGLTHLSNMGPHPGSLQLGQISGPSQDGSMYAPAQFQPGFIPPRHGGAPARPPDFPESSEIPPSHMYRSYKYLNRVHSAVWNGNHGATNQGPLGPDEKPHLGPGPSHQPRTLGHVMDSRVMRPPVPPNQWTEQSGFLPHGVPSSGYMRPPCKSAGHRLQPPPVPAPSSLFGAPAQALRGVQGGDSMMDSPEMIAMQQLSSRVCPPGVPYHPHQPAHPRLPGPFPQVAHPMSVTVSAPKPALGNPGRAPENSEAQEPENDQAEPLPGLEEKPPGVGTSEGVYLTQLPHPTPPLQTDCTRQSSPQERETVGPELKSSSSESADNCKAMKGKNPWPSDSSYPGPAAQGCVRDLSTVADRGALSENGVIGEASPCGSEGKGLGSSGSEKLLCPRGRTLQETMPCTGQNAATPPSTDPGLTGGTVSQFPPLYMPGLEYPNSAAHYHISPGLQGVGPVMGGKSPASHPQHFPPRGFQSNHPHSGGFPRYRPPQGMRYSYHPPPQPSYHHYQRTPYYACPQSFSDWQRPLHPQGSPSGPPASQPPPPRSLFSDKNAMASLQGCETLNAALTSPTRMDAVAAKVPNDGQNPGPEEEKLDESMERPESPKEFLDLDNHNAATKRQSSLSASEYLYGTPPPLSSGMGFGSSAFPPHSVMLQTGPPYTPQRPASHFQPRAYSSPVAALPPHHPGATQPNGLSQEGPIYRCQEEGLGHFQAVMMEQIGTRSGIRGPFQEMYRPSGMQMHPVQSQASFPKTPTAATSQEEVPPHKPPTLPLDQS
Kind of assay: Binding affinity to CECR2 M506I mutant (unknown origin) assessed as change in melting temperature at 10 uM by SYPRO red dye based differential scanning fluorimetry. Summed up: (§1)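 Differential scanning fluorimetry: aggregate removed by centrifugation, then bromodomain at 4 µM final with 10X SYPRO Red, 10 µM compound and 0.2% DMSO in 20 mM HEPES pH 7.7, 100 mM NaCl. Heated 25 to 95 °C, fluorescence read at 1 °C steps. Apparent Tm taken from melt curves; mean of at least five wells for CECR2.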
Background: In DSF a fluorescence change marks the thermal transition of the protein.

In assay [2] the target is Chromatin remodeling regulator CECR2 (Homo sapiens, UniProt Q9BXF3). Description: Binding affinity to wild type CECR2 (unknown origin) assessed as change in melting temperature at 10 uM by SYPRO red dye based differential scanning fluorimetry. The procedure, abridged:
as §1

Chromatin remodeling regulator CECR2, sequence (Q9BXF3 whole entry, looked up): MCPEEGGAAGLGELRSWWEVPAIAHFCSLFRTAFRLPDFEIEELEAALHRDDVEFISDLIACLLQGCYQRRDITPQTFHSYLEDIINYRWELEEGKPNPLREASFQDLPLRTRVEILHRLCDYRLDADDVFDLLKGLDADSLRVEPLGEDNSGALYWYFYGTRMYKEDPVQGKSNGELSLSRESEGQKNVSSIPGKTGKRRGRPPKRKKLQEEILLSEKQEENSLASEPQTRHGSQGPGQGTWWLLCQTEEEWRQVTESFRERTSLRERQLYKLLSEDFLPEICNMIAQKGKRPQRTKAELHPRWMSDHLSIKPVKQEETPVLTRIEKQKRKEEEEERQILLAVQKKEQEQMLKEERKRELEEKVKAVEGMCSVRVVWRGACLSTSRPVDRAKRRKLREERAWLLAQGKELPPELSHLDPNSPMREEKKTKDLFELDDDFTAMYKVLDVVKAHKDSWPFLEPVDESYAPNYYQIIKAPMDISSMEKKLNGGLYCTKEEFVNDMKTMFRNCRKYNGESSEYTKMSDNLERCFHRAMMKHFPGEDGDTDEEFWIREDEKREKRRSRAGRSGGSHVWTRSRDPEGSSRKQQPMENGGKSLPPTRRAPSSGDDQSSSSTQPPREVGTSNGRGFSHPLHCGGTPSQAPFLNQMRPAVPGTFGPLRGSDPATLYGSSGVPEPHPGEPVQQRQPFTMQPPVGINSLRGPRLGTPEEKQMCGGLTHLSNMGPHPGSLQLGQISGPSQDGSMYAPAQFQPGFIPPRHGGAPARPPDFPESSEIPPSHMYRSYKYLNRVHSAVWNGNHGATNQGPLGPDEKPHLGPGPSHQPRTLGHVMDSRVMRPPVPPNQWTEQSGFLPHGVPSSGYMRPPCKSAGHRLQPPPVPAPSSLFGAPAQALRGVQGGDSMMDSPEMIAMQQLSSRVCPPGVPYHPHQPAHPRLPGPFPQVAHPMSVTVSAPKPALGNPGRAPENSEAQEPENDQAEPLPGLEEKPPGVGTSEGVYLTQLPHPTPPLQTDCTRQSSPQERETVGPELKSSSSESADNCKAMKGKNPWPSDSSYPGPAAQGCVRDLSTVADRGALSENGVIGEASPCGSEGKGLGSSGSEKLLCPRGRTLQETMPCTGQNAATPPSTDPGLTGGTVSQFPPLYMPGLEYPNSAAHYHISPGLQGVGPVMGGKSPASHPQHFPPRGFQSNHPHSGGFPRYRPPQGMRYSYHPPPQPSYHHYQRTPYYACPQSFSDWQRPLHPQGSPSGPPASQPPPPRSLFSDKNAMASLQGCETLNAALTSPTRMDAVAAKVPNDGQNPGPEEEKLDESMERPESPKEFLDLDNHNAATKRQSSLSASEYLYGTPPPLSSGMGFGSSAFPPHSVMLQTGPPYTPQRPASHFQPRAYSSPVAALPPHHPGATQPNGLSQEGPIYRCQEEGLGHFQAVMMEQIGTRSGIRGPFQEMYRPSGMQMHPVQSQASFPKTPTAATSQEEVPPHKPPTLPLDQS

Usually ΔTm stands for the change in melting temperature against a reference sample. Regarding `CN(C)C(=O)c1cccc(-c2cn(C)c(=O)c3[nH]ccc23)c1`, the thermal shift (ΔTm) in assay [1] came out at 3 °C; in assay [2] it was 6 °C.
The like results for `C=CCn1cc(-c2cccc(C(=O)N(C)C)c2)c2cc[nH]c2c1=O` were, in that order, 2 °C and 6 °C.
